This note sets out measurements from ChEMBL document CHEMBL3091291, “Synthesis and pharmacological characterization of benzenesulfonamides as dual species inhibitors of human and murine mPGES-1” (Bioorg Med Chem, 2013).

Active and inactive are the calls of the source. The calls are words filed in the database; no cut-off is given here.

In data set [1] the target is T1, Prostaglandin E synthase (Homo sapiens) (UniProt O14684).
T1 sequence (whole entry): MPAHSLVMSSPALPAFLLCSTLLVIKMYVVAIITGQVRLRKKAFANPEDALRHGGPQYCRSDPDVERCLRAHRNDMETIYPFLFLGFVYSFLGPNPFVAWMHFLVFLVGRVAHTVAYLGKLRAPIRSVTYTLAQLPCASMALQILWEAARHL
Nature of the data set: Inhibition of mPGES-1 in human HeLa cells using PGH2 as substrate assessed as inhibition of IL-1beta/TNFalpha-stimulated PGE2 production at 100 uM after 24 hrs by LC-MS/MS analysis. It is filed as cell-based. Summed up: (§1)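 HeLa cells (2 × 10⁴ per well) grown 24 h at 37 °C, then given fresh medium with 1 ng/mL IL-1b + 5 ng/mL TNFa (or PBS for unstimulated control) plus compound (1, 10 or 100 µM) or DMSO for 24 h at 37 °C. Supernatant mixed with H₃PO₄, EDTA and deuterated internal standards; PGE₂ measured by SPE and LC–MS/MS.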

Data set [2] deals with T2, Prostaglandin G/H synthase 2 (Homo sapiens) (UniProt P35354).
T2 sequence (whole entry): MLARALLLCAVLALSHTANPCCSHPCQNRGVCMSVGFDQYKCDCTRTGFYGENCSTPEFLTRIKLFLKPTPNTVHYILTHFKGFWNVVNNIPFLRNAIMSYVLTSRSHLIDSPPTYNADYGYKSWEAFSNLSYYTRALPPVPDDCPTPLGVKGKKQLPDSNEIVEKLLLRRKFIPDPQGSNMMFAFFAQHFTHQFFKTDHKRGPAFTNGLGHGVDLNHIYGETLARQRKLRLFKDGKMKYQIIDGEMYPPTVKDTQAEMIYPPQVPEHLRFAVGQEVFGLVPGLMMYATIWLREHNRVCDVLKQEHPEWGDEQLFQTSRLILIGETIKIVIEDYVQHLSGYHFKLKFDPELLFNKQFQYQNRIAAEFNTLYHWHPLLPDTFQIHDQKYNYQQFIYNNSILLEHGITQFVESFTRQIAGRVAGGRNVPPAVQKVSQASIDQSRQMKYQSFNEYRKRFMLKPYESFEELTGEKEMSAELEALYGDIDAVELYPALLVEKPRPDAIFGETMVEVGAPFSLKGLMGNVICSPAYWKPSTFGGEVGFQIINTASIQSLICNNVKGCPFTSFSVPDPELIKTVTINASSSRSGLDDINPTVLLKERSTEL
Nature of the data set: Inhibition of LPS-stimulated COX2 in human whole blood assessed as reduction in PGF2alpha production by measuring remaining activity at 100 uM preincubated for 15 mins followed by LPS addition measured after 24 hrs by LC-MS/MS analysis. In a few lines:
(§2)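 Heparinized human whole blood (500 µL) mixed with compound in DMSO, with acetylsalicylic acid added to block COX-1, held 15 min at 37 °C, then stimulated with LPS in autologous plasma to induce COX-2/mPGES-1. After 24 h at 37 °C, samples chilled 5 min on ice; plasma collected, prostaglandins extracted and measured by LC–MS/MS. Remaining activity given relative to vehicle control.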

Data set [3] in a line: Cytotoxicity against IL-1beta/TNFalpha-stimulated human HeLa cells assessed as cell viability at 100 uM after 24 hrs by WST-1 assay. It is filed as cell-based. The settings on record: IL-1beta/TNFalpha-stimulated HeLa cells, read-out: Activity. In a few lines:
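HeLa cells seeded at 3 × 10³ per well in medium with 10% FCS, grown 24 h at 37 °C, then stimulated with IL-1b (1 ng/mL) + TNFa (5 ng/mL) and treated at the same time with compound (1, 10, 100 µM) or DMSO for 24 h. WST-1 reagent then added for 90–150 min; absorbance read at 450 nm against 620 nm reference.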
(Tetrazolium assays rely on reduction of a dye to a coloured formazan, in cell work by metabolically active cells.)

The target in data set [4] is T1, Prostaglandin E synthase (Homo sapiens). Nature of the data set: Inhibition of mPGES-1 in human HeLa cells using PGH2 as substrate assessed as inhibition of IL-1beta/TNFalpha-stimulated PGE2 production at 10 uM after 24 hrs by LC-MS/MS analysis. It is filed as cell-based. In a few lines: as §1
Data set [5] has as its target T3, Prostaglandin E synthase (Mus musculus) (UniProt Q9JM51).
T3 sequence (whole entry): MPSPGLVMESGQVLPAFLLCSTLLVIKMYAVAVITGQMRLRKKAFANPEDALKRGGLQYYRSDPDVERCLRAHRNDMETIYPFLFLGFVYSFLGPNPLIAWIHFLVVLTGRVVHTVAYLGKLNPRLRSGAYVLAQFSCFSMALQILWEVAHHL
As to the kind of experiment: Inhibition of mPGES-1 in Swiss mouse NIH/3T3 cells using PGH2 as substrate assessed as inhibition of IL-1beta/TNFalpha-stimulated PGE2 production at 5 uM preincubated for 30 mins followed by substrate addition measured after 1 min by LC-MS/MS analysis. The format is cell-based. In a few lines: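 Microsomal fraction from HeLa, NIH-3T3 or RAW 264.7 cells, obtained by sonication and ultracentrifugation, resuspended in 0.1 M KPi pH 7.4 with 2.5 mM reduced GSH. Protein at 0.15 mg/mL (HeLa, NIH) or 0.3 mg/mL (RAW) incubated with compound 30 min on ice. Reaction started with 20 µM PGH₂, stopped after 1 min with FeCl₂/citric acid. PGE₂ quantified by SPE and LC–MS/MS. IC50 from four-parameter logistic fit of increasing concentrations.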

Data set [6] concerns the target T2, Prostaglandin G/H synthase 2 (Homo sapiens). Nature of the data set: Inhibition of LPS-stimulated COX2 in human whole blood assessed as reduction in PGE2 production by measuring remaining activity at 100 uM preincubated for 15 mins followed by LPS addition measured after 24 hrs by LC-MS/MS analysis. In a few lines:
as §2

Data set [7] addresses T1, Prostaglandin E synthase (Homo sapiens). As to the kind of experiment: Inhibition of mPGES-1 in human HeLa cells using PGH2 as substrate assessed as inhibition of IL-1beta/TNFalpha-stimulated PGE2 production at 1 to 10 uM after 24 hrs by LC-MS/MS analysis. It is filed as cell-based. In a few lines:
as §1

Data set [8] has as its target Prostaglandin G/H synthase 1 (Homo sapiens) (UniProt P23219). As to the kind of experiment: Inhibition of COX1 in human whole blood assessed as reduction in TXB2 production by measuring remaining activity at 100 uM after 1 hr by LC-MS/MS analysis.

Prostaglandin G/H synthase 1 (Homo sapiens), sequence (P23219 whole entry): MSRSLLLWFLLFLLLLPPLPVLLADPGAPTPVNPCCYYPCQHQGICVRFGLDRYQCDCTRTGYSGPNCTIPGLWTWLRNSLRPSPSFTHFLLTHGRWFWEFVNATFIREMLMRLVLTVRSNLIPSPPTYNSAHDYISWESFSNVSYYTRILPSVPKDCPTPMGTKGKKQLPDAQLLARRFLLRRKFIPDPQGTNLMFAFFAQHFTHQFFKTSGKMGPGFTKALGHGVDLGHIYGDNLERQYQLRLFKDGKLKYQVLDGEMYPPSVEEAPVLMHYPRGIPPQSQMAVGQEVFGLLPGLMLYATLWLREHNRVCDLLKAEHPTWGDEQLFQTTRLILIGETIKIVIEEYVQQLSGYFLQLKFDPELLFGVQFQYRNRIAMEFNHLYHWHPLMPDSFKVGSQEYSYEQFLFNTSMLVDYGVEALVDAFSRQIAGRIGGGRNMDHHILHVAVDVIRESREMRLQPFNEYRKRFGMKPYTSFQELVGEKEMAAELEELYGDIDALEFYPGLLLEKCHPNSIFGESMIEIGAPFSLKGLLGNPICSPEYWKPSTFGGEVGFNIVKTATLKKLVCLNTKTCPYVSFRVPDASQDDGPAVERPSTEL

As for `COc1ccc(CN(Cc2ccccc2)S(=O)(=O)c2ccc(C(=O)O)cc2)cc1`, the inhibition (commonly how much of the control response was suppressed) in data set [1] was “Active”. Moreover, the values for the Activity in data set [2], in data set [6] and in data set [8] were 107%, 74.4% and 90%, respectively. Besides, the viability at 24 h, 100 µM in data set [3] is 50%. For the same compound, the inhibition entry in data set [4] and in data set [7] was “inactive” each time. Besides, the inhibition in data set [5] came out at 10.6%.
With `COc1ccc(CN(CC2CCCCC2)S(=O)(=O)c2ccc(C(=O)O)cc2)cc1`, the inhibition result in data set [1] and in data set [4] was “Active” throughout. Also, the Activity was 114% in data set [2], 39% in data set [6] and 83.6% in data set [8]. The viability at 24 h, 100 µM in data set [3] turned out to be 50%. For the same compound, the inhibition in data set [5] was found to be 48.5%. In addition, the inhibition entry in data set [7] was “inactive”.
`O=C(O)c1ccc(S(=O)(=O)N(Cc2ccccc2)Cc2ccc(Nc3ccccc3)cc2)cc1`: the inhibition entry in data set [1] and in data set [4] was “Active” each time. Besides, the Activity was 90.9% in data set [2], 61.2% in data set [6] and 110% in data set [8]. Also, the viability at 24 h, 100 µM in data set [3] turned out to be 50%. Besides, in data set [5], the inhibition came out at 67.9%. Besides, the inhibition result in data set [7] was “inactive”.
As for `O=C(O)c1ccc(S(=O)(=O)N(Cc2ccccc2)c2ccc(Oc3ccccc3)cc2)cc1`, the inhibition entry in data set [1] and in data set [4] was “Active” throughout. The Activity in data set [2] is 86.8%; in data set [6], 66.8%; in data set [8] it was 85.2%. Also, the viability at 24 h, 100 µM in data set [3] was determined as 50%. The inhibition in data set [5] is 71.2%. For the same compound, the inhibition entry in data set [7] is “inactive”.
Turning to `O=C(O)c1ccc(S(=O)(=O)N(Cc2ccccc2)Cc2ccc(Oc3ccccc3)cc2)cc1`, the inhibition result in data set [1] and in data set [4] was “Active” each time. Also, the Activity in data set [2] is 92.5%; in data set [6], 88.7%; in data set [8], 92.4%. Besides, the viability at 24 h, 100 µM in data set [3] worked out at 50%. In data set [5], the inhibition is 65.1%. In addition, in data set [7], the inhibition result is “inactive”.
